Calls of active or inactive are those of the source. No cut-off for these calls is given here.
Columns and labels:
Escherichia coli = test: Binding affinity to Escherichia coli negative supercoiled pBR322 DNA at 10 uM after 12 hrs by ethidium bromide staining based agarose gel electrophoresis
Procedure, shortened: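 Negatively supercoiled pBR322 (400 ng) in TE buffer pH 8.0 was incubated with compound at 10 μM for 12 h at room temperature. Loading buffer with sarkosyl was added. Samples were run on 1% agarose at 6 V/cm for 2.5 h in TAE pH 8.5, stained with ethidium bromide and photographed under UV.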

MDA-MB-231 = test: Antiproliferative activity against human MDA-MB-231 cells after 72 hrs by XTT assay; type: functional, cell-based; details: MDA-MB-231, 72 h
Procedure, shortened: (§1)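 Cells kept as monolayers in DMEM with 10% FBS, penicillin, streptomycin and amphotericin at 37°C, 5% CO2. Seeded at 5 x 10³ cells/well and exposed to compound for 72 h in medium with 10% FBS. XTT plus electron-coupling reagent added, 4 h at 37°C, absorbance read at 492 nm. Percent of control growth uses mean absorbance (n = 3). The 50% value is taken from the linear portion of the curve.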

[1] = molecular target: DNA topoisomerase 2-alpha (Homo sapiens) (UniProt P11388); test: Inhibition of human DNA topoisomerase 2-mediated relaxation of supercoiled pBR322 DNA at 10 uM after 30 mins by ethidium bromide staining based agarose gel electrophoresis
Procedure, shortened: (§2)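 Human topo I or topo II (2 units) was reacted with 0.2 μg supercoiled pBR322 in 20 μl Tris-HCl pH 7.5 containing KCl, DTT, EDTA, MgCl2 and BSA, with DMSO held at 0.5%, for 30 min at 37°C. The reaction was stopped with SDS. Samples were run on 1% agarose in Tris-acetate/EDTA at 1.5 V/cm for 2-3 h and stained with ethidium bromide. Relaxation was quantified by densitometry of the supercoiled band area.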

[2] = molecular target: T1, DNA topoisomerase 1 (Homo sapiens) (UniProt P11387); test: Inhibition of human DNA topoisomerase 1-mediated relaxation of supercoiled pBR322 DNA at 10 uM after 30 mins by ethidium bromide staining based agarose gel electrophoresis; procedure, shortened: as §2
T1 sequence (whole entry): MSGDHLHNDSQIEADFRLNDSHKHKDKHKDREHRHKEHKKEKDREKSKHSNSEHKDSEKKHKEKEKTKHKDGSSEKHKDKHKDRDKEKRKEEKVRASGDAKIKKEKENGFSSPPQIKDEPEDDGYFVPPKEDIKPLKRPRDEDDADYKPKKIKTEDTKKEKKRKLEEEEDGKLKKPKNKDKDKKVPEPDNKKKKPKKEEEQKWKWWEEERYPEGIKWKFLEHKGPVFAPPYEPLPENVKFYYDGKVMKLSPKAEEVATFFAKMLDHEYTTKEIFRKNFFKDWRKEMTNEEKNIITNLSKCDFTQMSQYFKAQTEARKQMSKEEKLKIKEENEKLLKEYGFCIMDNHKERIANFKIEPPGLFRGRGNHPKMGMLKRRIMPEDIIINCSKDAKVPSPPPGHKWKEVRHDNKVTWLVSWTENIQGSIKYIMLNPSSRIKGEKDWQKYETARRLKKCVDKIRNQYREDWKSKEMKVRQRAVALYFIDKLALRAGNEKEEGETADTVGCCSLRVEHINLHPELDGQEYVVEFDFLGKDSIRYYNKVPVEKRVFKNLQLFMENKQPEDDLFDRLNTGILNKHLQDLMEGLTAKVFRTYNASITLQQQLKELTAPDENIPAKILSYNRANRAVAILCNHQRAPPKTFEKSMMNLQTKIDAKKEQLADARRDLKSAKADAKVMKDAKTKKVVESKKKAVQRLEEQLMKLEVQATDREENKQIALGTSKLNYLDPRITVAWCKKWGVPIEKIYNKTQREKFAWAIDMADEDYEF

[3] = Antiproliferative activity against human H1299 cells after 72 hrs by XTT assay; type: functional, cell-based; details: NCI-H1299, 72 h; procedure, shortened: as §1
[4] = molecular target: T1, DNA topoisomerase 1 (Homo sapiens); test: Inhibition of human DNA topoisomerase 1-mediated relaxation of supercoiled pBR322 DNA at 100 uM after 30 mins by ethidium bromide staining based agarose gel electrophoresis; procedure, shortened: as §2
Huh-7 = test: Selectivity index, ratio of IC50 for human MRC5 cells to IC50 for human HuH7 cells; type: functional
[5] = molecular target: DNA topoisomerase 2-alpha (Homo sapiens) (UniProt P11388); test: Inhibition of human DNA topoisomerase 2-mediated relaxation of supercoiled pBR322 DNA at 100 uM after 30 mins by ethidium bromide staining based agarose gel electrophoresis; procedure, shortened: as §2
[6] = Antiproliferative activity against human PC3 cells after 72 hrs by XTT assay; type: functional, cell-based; details: PC-3, 72 h; procedure, shortened: as §1
MRC5 [7] = test: Antiproliferative activity against human MRC5 cells after 72 hrs by XTT assay; type: cell-based; details: MRC5, 72 h; procedure, shortened: as §1
[8] = Antiproliferative activity against human HuH7 cells after 72 hrs by XTT assay; type: functional, cell-based; details: Huh-7, 72 h; procedure, shortened: as §1
[9] = Selectivity index, ratio of IC50 for human MRC5 cells to IC50 for human H1299 cells; type: functional
MRC5 [10] = test: Selectivity index, ratio of IC50 for human MRC5 cells to IC50 for human PC3 cells; type: functional
MRC5 [11] = test: Selectivity index, ratio of IC50 for human MRC5 cells to IC50 for human MDA-MB-231 cells; type: functional

DNA topoisomerase 2-alpha (Homo sapiens), sequence (P11388 whole entry): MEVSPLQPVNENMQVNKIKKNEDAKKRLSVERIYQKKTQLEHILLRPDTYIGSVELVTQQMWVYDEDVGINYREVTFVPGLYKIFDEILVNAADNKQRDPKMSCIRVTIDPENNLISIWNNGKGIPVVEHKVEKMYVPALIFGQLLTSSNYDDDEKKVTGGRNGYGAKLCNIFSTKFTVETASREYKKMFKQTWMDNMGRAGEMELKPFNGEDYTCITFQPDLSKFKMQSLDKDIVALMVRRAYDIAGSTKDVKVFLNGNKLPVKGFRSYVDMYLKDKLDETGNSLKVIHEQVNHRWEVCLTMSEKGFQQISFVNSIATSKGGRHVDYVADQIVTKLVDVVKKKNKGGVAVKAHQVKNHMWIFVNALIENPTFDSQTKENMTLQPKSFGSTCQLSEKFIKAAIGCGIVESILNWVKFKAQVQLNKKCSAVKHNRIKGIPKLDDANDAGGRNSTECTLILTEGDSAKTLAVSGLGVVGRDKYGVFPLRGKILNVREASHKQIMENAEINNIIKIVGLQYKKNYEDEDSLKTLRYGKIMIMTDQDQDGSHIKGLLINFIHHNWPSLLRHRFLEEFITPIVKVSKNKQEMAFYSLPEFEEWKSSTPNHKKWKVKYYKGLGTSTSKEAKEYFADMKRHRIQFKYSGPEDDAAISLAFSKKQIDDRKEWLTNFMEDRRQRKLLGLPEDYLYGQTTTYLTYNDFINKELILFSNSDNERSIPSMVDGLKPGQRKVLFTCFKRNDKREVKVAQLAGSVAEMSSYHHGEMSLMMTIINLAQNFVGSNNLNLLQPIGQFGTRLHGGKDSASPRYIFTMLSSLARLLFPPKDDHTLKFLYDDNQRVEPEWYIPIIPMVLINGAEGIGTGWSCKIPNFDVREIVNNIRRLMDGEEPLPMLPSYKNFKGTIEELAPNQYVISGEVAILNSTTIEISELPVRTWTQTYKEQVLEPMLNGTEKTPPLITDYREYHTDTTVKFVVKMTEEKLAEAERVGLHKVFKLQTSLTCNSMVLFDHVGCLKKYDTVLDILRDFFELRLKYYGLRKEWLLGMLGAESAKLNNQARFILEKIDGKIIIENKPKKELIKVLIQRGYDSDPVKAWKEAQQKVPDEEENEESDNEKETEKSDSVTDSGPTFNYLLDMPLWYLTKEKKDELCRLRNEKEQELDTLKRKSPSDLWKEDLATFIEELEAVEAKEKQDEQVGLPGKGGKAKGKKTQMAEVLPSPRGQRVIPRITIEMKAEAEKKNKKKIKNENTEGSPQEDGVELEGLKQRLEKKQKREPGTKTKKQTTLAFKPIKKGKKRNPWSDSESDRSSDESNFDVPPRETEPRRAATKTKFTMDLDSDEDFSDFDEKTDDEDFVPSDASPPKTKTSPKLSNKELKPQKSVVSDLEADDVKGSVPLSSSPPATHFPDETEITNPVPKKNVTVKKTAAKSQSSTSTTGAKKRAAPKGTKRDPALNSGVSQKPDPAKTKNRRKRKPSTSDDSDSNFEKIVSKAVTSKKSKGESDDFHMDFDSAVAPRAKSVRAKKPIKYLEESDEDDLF

## CN(C)CCCO/N=C1\c2ccccc2-c2nc3c(CN4CCOCC4)cccc3nc21.Cl
Escherichia coli
  Activity: inactive
MDA-MB-231
  IC50: 9.97 µM
[1]
  topoisomerase 2 inhibition (active/not active): inactive
[2]
  inhibition: inactive
[3]
  IC50: 6.93 µM
[4]
  topoisomerase 1 inhibition (active/inactive): Active
Huh-7
  Ratio IC50: 10.84
[5]
  inhibition: Active
[6]
  IC50: 9.92 µM
MRC5 [7]
  IC50: 73.5 µM
[8]
  IC50: 6.78 µM
[9]
  Ratio IC50: 10.6
MRC5 [10]
  Ratio IC50: 7.41
MRC5 [11]
  Ratio IC50: 7.37

## C(=N\OCCN1CCCC1)/c1cccc2nc3c(nc12)-c1ccccc1/C3=N\OCCN1CCCC1.Cl
Escherichia coli
  Activity: Active
MDA-MB-231
  IC50: 1.01 µM
[1]
  topoisomerase 2 inhibition (active/not active): Active
[2]
  inhibition: Active
[3]
  IC50: 6.02 µM
[4]
  topoisomerase 1 inhibition (active/inactive): Active
Huh-7
  Ratio IC50: 1.17
[5]
  inhibition call (active/not active): Active
[6]
  IC50: 5.17 µM
MRC5 [7]
  IC50: 0.91 µM
[8]
  IC50: 0.78 µM
[9]
  Ratio IC50: 0.15
MRC5 [10]
  Ratio IC50: 0.18
MRC5 [11]
  Ratio IC50: 0.9

## CN(C)CCCO/N=C1\c2ccccc2-c2nc3c(C(=O)NCCN4CCCC4)cccc3nc21.Cl
Escherichia coli
  Activity: Active
MDA-MB-231
  IC50: 0.45 µM
[1]
  topoisomerase 2 inhibition (active/not active): Active
[2]
  inhibition: Active
[3]
  IC50: 5.69 µM
[4]
  topoisomerase 1 inhibition (active/inactive): Active
Huh-7
  Ratio IC50: 9.62
[5]
  inhibition call (active/not active): Active
[6]
  IC50: 0.68 µM
MRC5 [7]
  IC50: 7.89 µM
[8]
  IC50: 0.82 µM
[9]
  Ratio IC50: 1.39
MRC5 [10]
  Ratio IC50: 11.6
MRC5 [11]
  Ratio IC50: 17.53

## CN(C)CCCO/N=C1\c2ccccc2-c2nc3c(C(=O)NCCN4CCOCC4)cccc3nc21.Cl
Escherichia coli
  Activity: Active
MDA-MB-231
  IC50: 0.99 µM
[1]
  topoisomerase 2 inhibition (active/not active): inactive
[2]
  inhibition: Active
[3]
  IC50: 9.69 µM
[4]
  topoisomerase 1 inhibition (active/inactive): Active
Huh-7
  Ratio IC50: 1.94
[5]
  inhibition call (active/not active): Active
[6]
  IC50: 9.78 µM
MRC5 [7]
  IC50: 11.5 µM
[8]
  IC50: 5.94 µM
[9]
  Ratio IC50: 1.19
MRC5 [10]
  Ratio IC50: 1.18
MRC5 [11]
  Ratio IC50: 11.63

## Cl.c1ccc2c(c1)/C(=N\OCCN1CCCC1)c1nc3ccccc3nc1-2
Escherichia coli
  Activity: inactive
MDA-MB-231
  IC50: 4.92 µM
[1]
  topoisomerase 2 inhibition (active/not active): inactive
[2]
  inhibition: Active
[3]
  IC50: 7.03 µM
[4]
  topoisomerase 1 inhibition (active/inactive): Active
Huh-7
  Ratio IC50: 2.73
[5]
  inhibition call (active/not active): Active
[6]
  IC50: 8.51 µM
MRC5 [7]
  IC50: 17.7 µM
[8]
  IC50: 6.46 µM
[9]
  Ratio IC50: 2.51
MRC5 [10]
  Ratio IC50: 2.07
MRC5 [11]
  Ratio IC50: 3.59

## CN(C)CCCO/N=C1\c2ccccc2-c2nc3c(C(=O)NCCN(C)C)cccc3nc21.Cl
Escherichia coli
  Activity: Active
MDA-MB-231
  IC50: 0.67 µM
[1]
  topoisomerase 2 inhibition (active/not active): Active
[2]
  inhibition: Active
[3]
  IC50: 6.88 µM
[4]
  topoisomerase 1 inhibition (active/inactive): Active
Huh-7
  Ratio IC50: 10.84
[5]
  inhibition call (active/not active): Active
[6]
  IC50: 0.89 µM
MRC5 [7]
  IC50: 9 µM
[8]
  IC50: 0.83 µM
[9]
  Ratio IC50: 1.31
MRC5 [10]
  Ratio IC50: 10.11
MRC5 [11]
  Ratio IC50: 13.43

## CN(C)CCCNC(=O)c1cccc2nc3c(nc12)-c1ccccc1C3=O
Escherichia coli
  Activity: inactive
MDA-MB-231
  IC50: 7.04 µM
[1]
  topoisomerase 2 inhibition (active/not active): inactive
[2]
  inhibition: inactive
[3]
  IC50: 7.82 µM
[4]
  topoisomerase 1 inhibition (active/inactive): Active
Huh-7
  Ratio IC50: 1.18
[5]
  inhibition call (active/not active): Active
[6]
  IC50: 10.2 µM
MRC5 [7]
  IC50: 9.07 µM
[8]
  IC50: 7.7 µM
[9]
  Ratio IC50: 1.16
MRC5 [10]
  Ratio IC50: 0.89
MRC5 [11]
  Ratio IC50: 1.29

## CN(C)CCCO/N=C1\c2ccccc2-c2nc3c(CN4CCCC4)cccc3nc21.Cl
Escherichia coli
  Activity: Active
MDA-MB-231
  IC50: 0.68 µM
[1]
  topoisomerase 2 inhibition (active/not active): inactive
[2]
  inhibition: Active
[3]
  IC50: 0.92 µM
[4]
  topoisomerase 1 inhibition (active/inactive): Active
Huh-7
  Ratio IC50: 2.81
[5]
  inhibition call (active/not active): Active
[6]
  IC50: 0.78 µM
MRC5 [7]
  IC50: 0.9 µM
[8]
  IC50: 0.32 µM
[9]
  Ratio IC50: 0.98
MRC5 [10]
  Ratio IC50: 1.15
MRC5 [11]
  Ratio IC50: 1.32

## CN(C)CCCO/N=C1\c2ccccc2-c2nc3ccccc3nc21.Cl
Escherichia coli
  Activity: inactive
MDA-MB-231
  IC50: 7.01 µM
[1]
  topoisomerase 2 inhibition (active/not active): inactive
[2]
  inhibition: Active
[3]
  IC50: 7.19 µM
[4]
  topoisomerase 1 inhibition (active/inactive): Active
Huh-7
  Ratio IC50: 3.69
[5]
  inhibition call (active/not active): Active
[6]
  IC50: 8.63 µM
MRC5 [7]
  IC50: 19.9 µM
[8]
  IC50: 5.38 µM
[9]
  Ratio IC50: 2.76
MRC5 [10]
  Ratio IC50: 2.3
MRC5 [11]
  Ratio IC50: 2.83

## Cc1cccc2nc3c(nc12)-c1ccccc1/C3=N\OCCCN(C)C.Cl
Escherichia coli
  Activity: inactive
MDA-MB-231
  IC50: 6.84 µM
[1]
  topoisomerase 2 inhibition (active/not active): inactive
[2]
  inhibition: Active
[3]
  IC50: 7.26 µM
[4]
  topoisomerase 1 inhibition (active/inactive): Active
Huh-7
  Ratio IC50: 1.34
[5]
  inhibition call (active/not active): Active
[6]
  IC50: 7.01 µM
MRC5 [7]
  IC50: 7.86 µM
[8]
  IC50: 5.88 µM
[9]
  Ratio IC50: 1.08
MRC5 [10]
  Ratio IC50: 1.12
MRC5 [11]
  Ratio IC50: 1.13

## CN(C)CCCO/N=C/c1cccc2nc3c(nc12)-c1ccccc1/C3=N\OCCCN(C)C.Cl
Escherichia coli
  Activity: inactive
MDA-MB-231
  IC50: 7.03 µM
[1]
  topoisomerase 2 inhibition (active/not active): Active
[2]
  inhibition: Active
[3]
  IC50: 5.1 µM
[4]
  topoisomerase 1 inhibition (active/inactive): Active
Huh-7
  Ratio IC50: 0.91
[5]
  inhibition call (active/not active): Active
[6]
  IC50: 6.27 µM
MRC5 [7]
  IC50: 6.56 µM
[8]
  IC50: 7.19 µM
[9]
  Ratio IC50: 1.29
MRC5 [10]
  Ratio IC50: 1.05
MRC5 [11]
  Ratio IC50: 0.93
